From article PMC9647114 (Journal of Clinical and Translational Hepatology, 2022)
Bridges are numbered along the chain shown (N, C = ends). Where no end group is shown, it is not given here.

Legend:
HCC-LM3 cells = test: Confocal fluorescence microscopy of probe binding to HCC-LM3 cells; type: cell-based, human; details: 6 nM probe, 2 h incubation, Fig. 1B
Procedure, shortened: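 HCC-LM3 cells were grown on glass coverslips for 24 h, then incubated with 6 nM Cy7-labelled probe for 2 h and washed three times in PBS. They were fixed in 4% paraformaldehyde, permeabilised with 0.2% Triton X-100 and blocked with 5% BSA. Staining used rabbit anti-integrin α6 (1:250, overnight, 4°C), then fluorescein goat anti-rabbit (1:1,000, 1 h, 37°C), with DAPI for nuclei. Imaged by confocal microscopy.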

orthotopic HCC lesions = test: NIRF imaging with Cy5 probe, orthotopic HCC mice; type: in vivo; details: i.v., Supplementary Fig. 1
[1] = test system: subcutaneous HCC-LM3 tumors; test: Photoacoustic imaging, subcutaneous HCC-LM3 tumors; type: in vivo, mice; details: after i.v. injection, 0 to 48 h
[2] = test system: subcutaneous HCC-LM3 tumor; test: NIRF imaging and ex vivo biodistribution, subcutaneous HCC-LM3 tumor model; type: in vivo; details: mice, i.v., statement of the discussion
H22 cells = test: CCK-8 in vitro cytotoxicity assay; type: cell-based, mouse; details: 0 to 500 nM, 48 h or 72 h, Supplementary Fig. 3
Procedure, shortened: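 H22 mouse hepatoma cells grown in DMEM with 10% FBS and 1% pen/strep at 37°C, 5% CO2. Cells were seeded at 3×10^3 per well and left 24 h, then exposed to the Cy7-labelled peptide probe at 0–500 nM for 48 h or 72 h. CCK-8 reagent was then added for 2 h, and absorbance was read at 450 nm.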

major organs = test: In vivo toxicity by H&E staining of major organs; details: imaging dose; heart, spleen, lung, kidney, brain of H22 tumor-bearing nude mice vs control group, Supplementary Fig. 9
[3] = test system: orthotopic HCC-H22 tumors; test: NIRF imaging and biodistribution, orthotopic HCC-H22 tumor model; type: in vivo, mice; details: orthotopic HCC-H22, tumor and major organs 48 h after injection, Fig. 3
Procedure, shortened: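 Nude mice carried orthotopic luciferase-tagged H22 liver lesions and received Cy7-labelled probe or Cy7-control peptide i.v. by tail vein. NIRF imaging used 740 nm excitation and a 780 nm filter. Mice were killed 48 h post-injection, and tumor, heart, liver, spleen, kidney, lung and brain were imaged ex vivo. Organ fluorescence intensity was quantified.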

[4] = test system: orthotopic HCC-LM3 tumors; test: NIRF imaging, orthotopic HCC-LM3 tumor model; type: in vivo, mice; details: post-injection; sustained until 24 h
integrin a6 = details: peptide identified by phage display; cited from earlier work

CGGGGGGGC (cysteine pairing not given here) [Cy7-control, reference compound]
Fluorescence signal in cells by confocal microscopy (HCC-LM3 cells): no fluorescence response

CRWYDENAC (disulfide 1-9 (inferred)) [Cy5-RWY]
Homing of probe to HCC lesions (NIRF) (orthotopic HCC lesions): specifically homed to HCC lesions

CRWYDENAC (disulfide 1-9 (inferred)) [Cy7-RWY]
Time at which NIRF and PA signals in the tumor peaked [1]: 24 h | Time at which NIRF and PA signals started to accumulate in the tumor [1]: 2 h | Renal clearance [2]: fast renal clearance | Cytotoxicity (cell viability, CCK-8) (H22 cells): no significant cytotoxicity | Fluorescence signal in cells by confocal microscopy (HCC-LM3 cells): Strong red fluorescence signals | Cell and tissue damage in major organs (H&E) (major organs): did not find significant cell and tissue damage | Ex vivo fluorescence signal in tumors [3]: high level of the fluorescence signal | Time at which tumor fluorescence signal reached a steady level [4]: 6 h

CRWYDENAC (disulfide 1-9 (inferred)) [RWY]
Binding to integrin a6 (integrin a6): high specificity and affinity
